Experimental data of several laboratories.
Protocols differ between the studies behind these lines.
Organism: Staphylococcus aureus
Observed: microbial growth

For `Cc1ccccc1-n1c(Cn2cnc3c(N)ncnc32)nc2cccc(C)c2c1=O`, the MIC was greater than 30 µM (NCTC8325).
For `Cc1ccc2nc(-c3c(F)cccc3Cl)[nH]c2c1`, the MIC was 64 µg/mL (broth dilution; ATCC43300 MRSA; drug-resistant strain).
For `Cc1ccc2[nH]c3c(c2c1)CCCC3NCCc1ccc(O)cc1` (centres unmarked), the MIC was 16 µg/mL (broth dilution; ATCC29213).
For `CCCCCCCCCCCC(=O)C(F)(F)P(=O)(O)O`, the MIC was greater than 200 µg/mL (ATCC33591 MRSA; drug-resistant strain).
The MIC of `COC(=O)c1cc(-c2cccc(NC(=O)Nc3cc(Cl)ccc3Cl)c2)on1` is reported as greater than 64 µg/mL (broth dilution; ATCC29213).
For `CC1(C)CC[C@]2(C(=O)O)CC[C@]3(C)C(=CC[C@@H]4[C@@]5(C)CC[C@H](O)C(C)(C)[C@@H]5CC[C@]43C)[C@@H]2C1`, the MIC was 256 µg/mL (ATCC25904).
`Cc1ccc2nc(-c3cccnc3)[nH]c2c1` gave an MIC of 128 µg/mL (broth dilution; ATCC43300 MRSA; drug-resistant strain).
For `CCC(CC)c1cc(CCN2CCCN(Cc3ccc(C(F)(F)F)cc3)CC2)nc(-c2ccncc2)n1`, the MIC was 6 µg/mL (ATCCBAA1720; drug-resistant strain, clinical isolate).
With `CCCC(=O)CP(=O)(O)O` the MIC was greater than 200 µg/mL (ATCC33591 MRSA; drug-resistant strain).
With `CCOc1ccc(-c2nc3ccccc3n2Cc2ccccc2)cc1` the MIC was 64 µg/mL (broth dilution; ATCC43300 MRSA; drug-resistant strain).
With `CN[C@H](CC(C)C)C(=O)N[C@H]1C(=O)N[C@@H](CC(N)=O)C(=O)N[C@H]2C(=O)N[C@H]3C(=O)N[C@H](C(=O)N[C@H](C(=O)O)c4cc(O)cc(O)c4-c4cc3ccc4O)[C@H](O)c3ccc(c(Cl)c3)Oc3cc2cc(c3O[C@@H]2O[C@H](CO)[C@@H](O)[C@H](O)[C@H]2O[C@H]2C[C@](C)(N)[C@H](O)[C@H](C)O2)Oc2ccc(cc2Cl)[C@H]1O` the MIC was 1 µg/mL (broth dilution; ATCCBAA44; drug-resistant strain).
The MIC of `CN[C@H](CC(C)C)C(=O)N[C@H]1C(=O)N[C@@H](CC(N)=O)C(=O)N[C@H]2C(=O)N[C@H]3C(=O)N[C@H](C(=O)N[C@H](C(=O)O)c4cc(O)cc(O)c4-c4cc3ccc4O)[C@H](O)c3ccc(c(Cl)c3)Oc3cc2cc(c3O[C@@H]2O[C@H](CO)[C@@H](O)[C@H](O)[C@H]2O[C@H]2C[C@](C)(N)[C@H](O)[C@H](C)O2)Oc2ccc(cc2Cl)[C@H]1O` is reported as 0.78 µM (broth dilution; 25923).
With `CCC1C(=NOCc2cc(-c3ccc(Cl)cc3)no2)CC(c2ccccc2)OC1c1ccccc1` (centres unmarked) the MIC was 50 µg/mL (broth dilution; MTCC96; 24 h).
For `COC(=O)c1cc(-c2ccc(OC)c(NC(=O)Nc3ccc(Cl)c(Cl)c3)c2)on1`, the MIC was greater than 64 µg/mL (broth dilution; ATCC29213).
`O=C(O)c1cn(C2CC2)c2cc(N3CCNCC3)c(F)cc2c1=O` has an MIC of 16 µg/mL (broth dilution; ATCC43300 MRSA; drug-resistant strain).
The MIC of `COC(=O)c1cc(-c2cccc(NC(=O)Nc3ccccc3OC)c2)on1` is reported as greater than 64 µg/mL (broth dilution; ATCC29213).
`Cc1ccc2nc(-c3ccc(N(C)C)cc3)[nH]c2c1` has an MIC of 128 µg/mL (broth dilution; ATCC43300 MRSA; drug-resistant strain).
For `CN[C@H](CC(C)C)C(=O)N[C@H]1C(=O)N[C@@H](CC(N)=O)C(=O)N[C@H]2C(=O)N[C@H]3C(=O)N[C@H](C(=O)N[C@H](C(=O)O)c4cc(O)cc(O)c4-c4cc3ccc4O)[C@H](O)c3ccc(c(Cl)c3)Oc3cc2cc(c3O[C@@H]2O[C@H](CO)[C@@H](O)[C@H](O)[C@H]2O[C@H]2C[C@](C)(N)[C@H](O)[C@H](C)O2)Oc2ccc(cc2Cl)[C@H]1O`, the MIC was 1 µg/mL (USA300).
For `CCCCCCNC(=S)Nc1cccc(-c2cc(C(=O)OC)no2)c1`, the MIC was greater than 64 µg/mL (broth dilution; ATCC29213).
With `C=C(NC(=O)C(=C)NC(=O)c1csc(C2=N[C@@H]3c4csc(n4)[C@H]4NC(=O)c5csc(n5)[C@H]([C@](C)(O)[C@@H](C)O)NC(=O)[C@H]5CSC(=N5)/C(=C/C)NC(=O)[C@H]([C@@H](C)O)NC(=O)c5csc(n5)[C@]3(CC2)NC(=O)[C@H](C)NC(=O)C(=C)NC(=O)[C@H](C)NC(=O)[C@H]([C@@H](C)CC)N[C@@H]2C=Cc3c([C@H](C)O)cc(nc3[C@H]2O)C(=O)O[C@@H]4C)n1)C(N)=O` the MIC was 0.12 µg/mL (MRSA).
